pIC50: −log10 of the molar value.
Columns and labels:
[1] = tested on: A-375; test: Cytotoxicity against human A375 cells assessed as growth inhibition after 120 hrs by MTT assay; format: functional, cell-based; settings: A-375, 120 h
Outline: (§1)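 Cells kept in DMEM with 10% FBS, penicillin and streptomycin at 37 °C, 5% CO2. Seeded at 2000 cells/well, grown 24 h, then exposed to a range of compound concentrations for 120 h. MTT at 0.5 mg/mL added for 4 h at 37 °C. Formazan dissolved in DMSO, absorbance read at 570 nm. IC50 is the mean of three determinations.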

[2] = tested on: KETR3; test: Cytotoxicity against human Ketr3 cells assessed as growth inhibition after 120 hrs by MTT assay; format: functional, cell-based; settings: KETR3, 120 h; outline: as §1
[3] = tested on: HT-29; test: Cytotoxicity against human HT-29 cells assessed as growth inhibition after 120 hrs by MTT assay; format: functional, cell-based; settings: HT-29, 120 h; outline: as §1
[4] = tested on: MX1; test: Cytotoxicity against human MX1 cells assessed as growth inhibition after 120 hrs by MTT assay; format: functional, cell-based; settings: MX1, 120 h; outline: as §1
[5] = tested on: HepG2; test: Cytotoxicity against human HepG2 cells assessed as growth inhibition after 120 hrs by MTT assay; format: functional, cell-based; settings: HepG2, 120 h; outline: as §1
[6] = target: Serine/threonine-protein kinase B-raf (Homo sapiens, UniProt P15056); test: Inhibition of B-Raf (unknown origin) after 1 hr by ADP-Glo assay
Sequence of Serine/threonine-protein kinase B-raf (P15056 whole entry): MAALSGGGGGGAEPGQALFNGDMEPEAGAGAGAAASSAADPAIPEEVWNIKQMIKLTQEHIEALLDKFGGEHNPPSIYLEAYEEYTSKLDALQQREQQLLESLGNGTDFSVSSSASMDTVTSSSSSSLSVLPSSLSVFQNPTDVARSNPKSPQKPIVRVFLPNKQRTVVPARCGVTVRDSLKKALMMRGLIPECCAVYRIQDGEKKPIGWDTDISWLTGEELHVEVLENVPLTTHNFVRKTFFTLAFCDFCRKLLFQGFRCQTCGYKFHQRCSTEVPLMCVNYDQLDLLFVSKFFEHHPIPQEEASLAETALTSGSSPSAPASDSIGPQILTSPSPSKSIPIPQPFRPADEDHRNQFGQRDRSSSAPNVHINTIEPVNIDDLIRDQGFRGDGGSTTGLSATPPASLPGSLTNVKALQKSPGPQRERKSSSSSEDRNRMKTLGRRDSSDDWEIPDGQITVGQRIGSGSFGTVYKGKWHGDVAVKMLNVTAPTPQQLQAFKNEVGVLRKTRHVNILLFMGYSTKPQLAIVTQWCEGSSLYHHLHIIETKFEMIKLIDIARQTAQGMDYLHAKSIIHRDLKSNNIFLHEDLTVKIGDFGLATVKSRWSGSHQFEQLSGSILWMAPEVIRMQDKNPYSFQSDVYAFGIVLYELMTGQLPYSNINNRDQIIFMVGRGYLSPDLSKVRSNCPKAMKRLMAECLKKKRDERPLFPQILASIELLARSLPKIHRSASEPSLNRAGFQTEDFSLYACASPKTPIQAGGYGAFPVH

[7] = target: RAF proto-oncogene serine/threonine-protein kinase (Homo sapiens, UniProt P04049); test: Inhibition of C-Raf (unknown origin) after 1 hr by ADP-Glo assay
Sequence of RAF proto-oncogene serine/threonine-protein kinase (P04049 whole entry): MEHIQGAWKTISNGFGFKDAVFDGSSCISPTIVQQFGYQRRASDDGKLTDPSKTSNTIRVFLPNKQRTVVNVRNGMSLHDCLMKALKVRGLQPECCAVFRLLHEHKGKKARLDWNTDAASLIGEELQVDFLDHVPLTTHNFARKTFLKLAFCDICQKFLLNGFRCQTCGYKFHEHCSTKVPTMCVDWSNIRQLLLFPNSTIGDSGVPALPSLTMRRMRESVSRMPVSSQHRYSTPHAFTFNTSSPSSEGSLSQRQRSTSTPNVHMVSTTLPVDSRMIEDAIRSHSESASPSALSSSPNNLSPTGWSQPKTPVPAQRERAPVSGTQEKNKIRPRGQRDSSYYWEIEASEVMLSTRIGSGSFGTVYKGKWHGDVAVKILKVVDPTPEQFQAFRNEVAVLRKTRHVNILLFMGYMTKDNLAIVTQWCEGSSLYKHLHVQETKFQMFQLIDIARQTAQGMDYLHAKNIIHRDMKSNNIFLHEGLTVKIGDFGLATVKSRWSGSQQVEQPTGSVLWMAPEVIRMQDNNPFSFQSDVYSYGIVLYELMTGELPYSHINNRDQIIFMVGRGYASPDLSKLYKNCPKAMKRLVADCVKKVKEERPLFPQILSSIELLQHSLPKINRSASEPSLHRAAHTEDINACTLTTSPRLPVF
Outline: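 Run in duplicate. Kinase, substrate, ATP and compound reacted 1 h at 30 °C. ADP-Glo reagent was added to stop the reaction, followed by 40 min at 27 °C. Kinase detection reagent was then added for a further 30 min at the same temperature before luminescence reading.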

[8] = tested on: HT-29; test: Potency index, ratio of sorafenib IC50 to compound IC50 for human HT-29 cells; format: functional

pIC50 [6] | pIC50 [7] | Compound | pIC50 [1] | pIC50 [2] | pIC50 [3] | pIC50 [4] | pIC50 [5] | Ratio IC50 [8]
– | – | CNC(=O)/C=C/c1ccc(NC(=O)Nc2ccc(Cl)c(C(F)(F)F)c2)cc1 | 4.68 | 4.67 | 4.93 | 4.86 | 4.69 | –
– | – | CC(NC(=O)/C=C/c1ccc(NC(=O)Nc2ccc(Cl)c(C(F)(F)F)c2)cc1)c1ccccc1 (centres undefined) | 4.68 | 4.67 | 5.97 | 5.50 | 4.91 | –
– | – | CC(NC(=O)/C=C/c1ccc(NC(=O)Nc2cc(C(F)(F)F)ccc2Cl)cc1)c1ccccc1 (centres undefined) | 4.39 | 4.84 | 5.38 | 5.72 | 4.44 | –
– | – | O=C(/C=C/c1ccc(NC(=O)Nc2ccc(Cl)c(C(F)(F)F)c2)cc1)NC1CCC1 | 4.81 | 4.76 | 5.35 | 5.34 | 5.12 | –
– | – | CC1CN(C(=O)/C=C/c2ccc(NC(=O)Nc3ccc(Cl)c(C(F)(F)F)c3)cc2)CC(C)O1 (centres undefined) | < 4.30 | < 4.30 | 5.04 | 4.89 | 4.34 | –
– | – | CNC(=O)CCc1ccc(NC(=O)Nc2ccc(Cl)c(C(F)(F)F)c2)cc1 | 4.60 | 4.62 | 4.69 | 4.69 | 4.68 | –
– | – | CC(NC(=O)CCc1ccc(NC(=O)Nc2ccc(Cl)c(C(F)(F)F)c2)cc1)c1ccccc1 (centres undefined) | < 4.30 | < 4.30 | 4.58 | < 4.30 | < 4.30 | –
– | – | O=C(CCc1ccc(NC(=O)Nc2ccc(Cl)c(C(F)(F)F)c2)cc1)NC1CCC1 | < 4.30 | < 4.30 | 4.67 | 4.62 | < 4.30 | –
– | – | CC1CN(C(=O)CCc2ccc(NC(=O)Nc3ccc(Cl)c(C(F)(F)F)c3)cc2)CC(C)O1 (centres undefined) | < 4.30 | < 4.30 | < 4.30 | < 4.30 | < 4.30 | –
– | – | CNC(=O)/C(C)=C/c1ccc(NC(=O)Nc2ccc(Cl)c(C(F)(F)F)c2)cc1 | < 4.30 | < 4.30 | < 4.30 | < 4.30 | 4.35 | –
– | – | C/C(=C\c1ccc(NC(=O)Nc2ccc(Cl)c(C(F)(F)F)c2)cc1)C(=O)NC(C)c1ccccc1 (centres undefined) | < 4.30 | < 4.30 | < 4.30 | < 4.30 | < 4.30 | –
– | – | C/C(=C\c1ccc(NC(=O)Nc2ccc(Cl)c(C(F)(F)F)c2)cc1)C(=O)N1CC(C)OC(C)C1 (centres undefined) | < 4.30 | < 4.30 | < 4.30 | < 4.30 | < 4.30 | –
– | – | CNC(=O)/C=C(\C)c1ccc(NC(=O)Nc2ccc(Cl)c(C(F)(F)F)c2)cc1 | < 4.30 | < 4.30 | < 4.30 | < 4.30 | < 4.30 | –
– | – | C/C(=C\C(=O)NC(C)c1ccccc1)c1ccc(NC(=O)Nc2ccc(Cl)c(C(F)(F)F)c2)cc1 (centres undefined) | < 4.30 | < 4.30 | < 4.30 | < 4.30 | < 4.30 | –
– | – | C/C(=C\C(=O)N1CC(C)OC(C)C1)c1ccc(NC(=O)Nc2ccc(Cl)c(C(F)(F)F)c2)cc1 (centres undefined) | 4.34 | < 4.30 | 4.58 | < 4.30 | < 4.30 | –
– | – | CNC(=O)/C=C/Oc1ccc(NC(=O)Nc2ccc(Cl)c(C(F)(F)F)c2)cc1 | 4.43 | < 4.30 | < 4.30 | 4.73 | 4.62 | –
– | – | CC(NC(=O)/C=C/Oc1ccc(NC(=O)Nc2ccc(Cl)c(C(F)(F)F)c2)cc1)c1ccccc1 (centres undefined) | 4.68 | 4.84 | < 4.30 | 4.86 | 4.85 | –
– | – | CC(NC(=O)/C=C/Oc1ccc(NC(=O)Nc2cc(C(F)(F)F)ccc2Cl)cc1)c1ccccc1 (centres undefined) | 4.80 | 4.79 | < 4.30 | 4.79 | 4.92 | –
– | – | CNC(=O)C#Cc1ccc(NC(=O)Nc2ccc(Cl)c(C(F)(F)F)c2)cc1 | < 4.30 | 4.61 | 4.85 | 4.58 | 4.63 | –
– | – | CC(NC(=O)C#Cc1ccc(NC(=O)Nc2ccc(Cl)c(C(F)(F)F)c2)cc1)c1ccccc1 (centres undefined) | 4.77 | 4.67 | 5.31 | 4.89 | 4.69 | –
– | – | CC(NC(=O)C#Cc1ccc(NC(=O)Nc2cc(C(F)(F)F)ccc2Cl)cc1)c1ccccc1 (centres undefined) | 4.52 | 4.63 | 5.50 | 4.79 | 4.72 | –
– | – | CNC(=O)c1cccc(-c2ccc(NC(=O)Nc3ccc(Cl)c(C(F)(F)F)c3)cc2)c1 | 4.33 | 4.41 | 4.53 | < 4.30 | 4.43 | –
< 4.30 | < 4.30 | CC(NC(=O)c1cccc(-c2ccc(NC(=O)Nc3ccc(Cl)c(C(F)(F)F)c3)cc2)c1)c1ccccc1 (centres undefined) | 5.29 | 5.19 | 5.20 | 5.28 | 5.25 | –
– | – | CC(NC(=O)c1ccc(-c2ccc(NC(=O)Nc3ccc(Cl)c(C(F)(F)F)c3)cc2)cc1)c1ccccc1 (centres undefined) | 4.89 | 4.71 | 5.22 | 5.33 | 4.77 | –
– | – | CC(NC(=O)c1ccc(-c2ccc(NC(=O)Nc3cc(C(F)(F)F)ccc3Cl)cc2)cc1)c1ccccc1 (centres undefined) | 4.77 | 4.77 | 5.18 | 4.75 | 4.74 | –
– | – | CC1CN(C(=O)c2ccc(-c3ccc(NC(=O)Nc4ccc(Cl)c(C(F)(F)F)c4)cc3)cc2)CC(C)O1 (centres undefined) | < 4.30 | 4.38 | 5.69 | < 4.30 | 4.51 | 8
– | – | CC1CN(C(=O)c2ccc(-c3ccc(NC(=O)Nc4cc(C(F)(F)F)ccc4Cl)cc3)cc2)CC(C)O1 (centres undefined) | < 4.30 | < 4.30 | 5.72 | < 4.30 | < 4.30 | 8
– | – | CNC(=O)c1cc(Oc2ccc(NC(=O)Nc3ccc(Cl)c(C(F)(F)F)c3)cc2)ccn1 [SORAFENIB] | 5.04 | 4.73 | 4.82 | 5.08 | 5.06 | –
